Experimental data as given in ChEMBL document CHEMBL1154237, “Influenza A (H(1)N(1)) Antiviral and Cytotoxic Agents from Ferula assa-foetida” (J Nat Prod, 2009).
≈ marks a conversion by molar mass, not a printed value.

Legend:
A549 = assay: Cytotoxicity against human A549 cells after 3 days by MTT assay; type: functional, cell-based; conditions: A549, 72 h
In short: (§1)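 Freshly trypsinized cells were seeded at 5000-10 000 cells/well, with compounds added from DMSO stock, and cultured 3 days. Attached cells were then incubated with MTT (0.5 mg/mL, 1 h), solubilized in DMSO, and absorbance read at 550 nm.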

[1] = Cytotoxicity against human Hep3B cells after 3 days by MTT assay; type: functional, cell-based, Hep 3B2; conditions: 72 h; in short: as §1
MDA-MB-231 = assay: Cytotoxicity against human MDA-MB-231 cells after 3 days by MTT assay; type: functional, cell-based; conditions: MDA-MB-231, 72 h; in short: as §1
HepG2 = assay: Cytotoxicity against human HepG2 cells after 3 days by MTT assay; type: functional, cell-based; conditions: HepG2, 72 h; in short: as §1
Influenza A virus = assay: Antiviral activity against Influenza A virus H1N1 infected in MDCK cells assessed as inhibition of virus-induced cytopathic effect after 3 days by XTT assay; type: functional, organism-based; conditions: 72 h
In short: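 MDCK cells, trypsinized and seeded at 1.0 × 10^5 cells/mL, grown 24 h at 35 °C, 5% CO2 in MEM with 2% FCS plus antibiotics. Virus added for 1 h, then test substances at several concentrations in triplicate. After 3 days at 35 °C, XTT added for 3 h and OD492/OD690 read.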

Ca9-22 = assay: Cytotoxicity against human Ca9-22 cells after 3 days by MTT assay; type: functional, cell-based; conditions: Ca9-22, 72 h; in short: as §1
MCF7 = assay: Cytotoxicity against human MCF7 cells after 3 days by MTT assay; type: functional, cell-based; conditions: MCF7, 72 h; in short: as §1

| SMILES | IC50 (A549) [µg/mL] | IC50 [1] [µg/mL] | IC50 (MDA-MB-231) [µg/mL] | IC50 (HepG2) [µg/mL] | IC50 (Influenza A virus) [µg/mL] | IC90 (Influenza A virus) [µg/mL] | IC50 (Ca9-22) [µg/mL] | IC50 (MCF7) [µg/mL] |
| --- | --- | --- | --- | --- | --- | --- | --- | --- |
| CC1=CC[C@@H]2C(C)(C)[C@@H](O)CC[C@@]2(C)[C@@H]1COc1ccc2ccc(=O)oc2c1 [CONFEROL] | 9.08 (≈ 23.7 µM) | 2.63 (≈ 6.88 µM) | > 20 | 0.51 (≈ 1.33 µM) | 0.47 (≈ 1.23 µM) | 0.83 (≈ 2.17 µM) | 6.83 (≈ 17.9 µM) | 3.38 (≈ 8.84 µM) |
| CC1=CC(=O)[C@@H]2C(C)(C)C(=O)CC[C@@]2(C)[C@@H]1COc1ccc2ccc(=O)oc2c1 | – | – | – | – | 0.32 (≈ 0.811 µM) | 0.37 (≈ 0.938 µM) | – | – |
| NC12CC3CC(CC(C3)C1)C2 [AMANTADINE] | – | – | – | – | 0.92 (≈ 6.08 µM) | – | – | – |
| COc1cc(C=O)ccc1O [VANILLIN] | 16.4 (≈ 108 µM) | > 20 | > 20 | > 20 | – | – | > 20 | 15.7 (≈ 103 µM) |
| COc1cccc2c1C(=O)c1c(O)c3c(c(O)c1C2=O)C[C@@](O)(C(=O)CO)C[C@@H]3O[C@H]1C[C@H](N)[C@H](O)[C@H](C)O1 [DOXORUBICIN] | 0.35 (≈ 0.644 µM) | 0.41 (≈ 0.754 µM) | – | 0.16 (≈ 0.294 µM) | – | – | 0.14 (≈ 0.258 µM) | 0.43 (≈ 0.791 µM) |
| C=C1CC[C@]2(C)C(C)(C)[C@@H](OC(C)=O)CC[C@]2(C)[C@H]1COc1ccc2ccc(=O)oc2c1 [POLYANTHININ] | 12.3 (≈ 28 µM) | 5.9 (≈ 13.5 µM) | 15.7 (≈ 35.8 µM) | 10.4 (≈ 23.8 µM) | – | – | 12.7 (≈ 28.9 µM) | 9.94 (≈ 22.7 µM) |
| C/C(=C\COc1ccc2ccc(=O)oc2c1)CC/C=C(\C)CC[C@@H](O)C(C)(C)O | 11 (≈ 27.4 µM) | > 20 | > 20 | > 20 | 0.99 (≈ 2.47 µM) | 2.05 (≈ 5.12 µM) | > 20 | 14.3 (≈ 35.6 µM) |
| C=C1CC[C@@H]2C(C)(C)[C@H](O)CC[C@@]2(C)[C@H]1COc1ccc2ccc(=O)oc2c1 [FARNESIFEROL A] | 15.8 (≈ 41.3 µM) | 7.66 (≈ 20 µM) | 19 (≈ 49.7 µM) | 14.9 (≈ 38.9 µM) | 0.51 (≈ 1.33 µM) | 0.64 (≈ 1.67 µM) | 12.1 (≈ 31.6 µM) | 15.6 (≈ 40.7 µM) |
| CC(C)=CCC/C(C)=C/[C@@H](O)C/C(C)=C/COc1ccc2ccc(=O)oc2c1 | – | – | – | – | 0.36 (≈ 0.941 µM) | 0.62 (≈ 1.62 µM) | – | – |
| CC(=O)OC(CC=C(C)C)/C(C)=C/[C@@H](O)C/C(C)=C/COc1ccc2ccc(=O)oc2c1 (stereo partly drawn) | > 20 | 9.82 (≈ 22.3 µM) | > 20 | 15.6 (≈ 35.4 µM) | 0.81 (≈ 1.84 µM) | 1.56 (≈ 3.54 µM) | 14.2 (≈ 32.3 µM) | > 20 |
| C/C(=C\COc1ccc2ccc(=O)oc2c1)CC[C@@H]1C(C)(C)[C@H]2CC[C@]1(C)O2 [FARNESIFEROL C] | – | – | – | – | 0.29 (≈ 0.758 µM) | 0.5 (≈ 1.31 µM) | – | – |
| CC(C)=C1CC[C@H](C)[C@](C)(COc2ccc3ccc(=O)oc3c2)[C@H]1CCC(=O)O [GALBANIC ACID] | – | – | – | – | 0.45 (≈ 1.13 µM) | – | – | – |
| CCC(C)SSC/C=C/OS(C)=O (stereo not drawn) [FOETISULFIDE C] | 9.14 (≈ 38 µM) | 19.2 (≈ 79.9 µM) | > 20 | > 20 | – | – | 16.5 (≈ 68.5 µM) | > 20 |
| C[C@@H]1C[C@@H](O)[C@]2(C)[C@@H](C)C(=O)CC[C@H]2[C@]1(C)COc1ccc2ccc(=O)oc2c1 [KAMOLONOL] | > 20 | 17.9 (≈ 45 µM) | > 20 | > 20 | – | – | > 20 | > 20 |
| COC(=O)CC[C@H]1C(=C(C)C)CC[C@H](C)[C@]1(C)COc1ccc2ccc(=O)oc2c1 [METHYL GALBANATE] | > 20 | 4.33 (≈ 10.5 µM) | > 20 | 8.42 (≈ 20.4 µM) | 0.26 (≈ 0.63 µM) | – | 19.1 (≈ 46.3 µM) | > 20 |
| CC1=CC(=O)[C@@H]2C(C)(C)[C@H](O)CC[C@@]2(C)[C@@H]1COc1ccc2ccc(=O)oc2c1 [LIGUPERSIN A] | – | – | – | – | 0.86 (≈ 2.17 µM) | 1.75 (≈ 4.41 µM) | – | – |
